Screening data (PubChem BioAssay)
proKLK7 act = proKLK7 (human) activation, primary screen; purified proKLK7, EDANS-DABCYL substrate fluorescence; 100% is mature enzyme control, 0% vehicle; activation, % at 7 µM; hit rate 0.9% among 370,000; AID 652039;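 active means activation above the mean of all tested compounds plus 3 SD, computed per campaign excluding outliers beyond control limits, cut at about 13% in these data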
Target sequence (P49862 whole entry, looked up): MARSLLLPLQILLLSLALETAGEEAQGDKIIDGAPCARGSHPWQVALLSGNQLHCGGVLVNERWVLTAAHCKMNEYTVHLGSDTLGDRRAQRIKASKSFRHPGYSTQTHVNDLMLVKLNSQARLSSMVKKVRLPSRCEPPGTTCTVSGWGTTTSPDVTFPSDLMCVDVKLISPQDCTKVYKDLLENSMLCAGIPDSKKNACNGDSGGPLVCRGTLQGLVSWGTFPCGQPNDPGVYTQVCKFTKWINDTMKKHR
proCasp3 act = procaspase-3 (human) activation; recombinant procaspase-3 D3A, Ac-DEVD-pNA absorbance 405 nm; activation, % at 8.5 µM; hit rate 0.11% among 330,000; AID 463141;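 active means activation above the mean of all tested compounds plus 3 SD, cut at about 21% in these data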;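 further: 0% = DMSO alone and 100% = DMSO wells spiked with extra 5 µM PC-3 D3A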
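Compound: 8.5 µM single point, 0.8% DMSO / Material: Autoprocessing-dead procaspase-3 D3A mutant enzyme / Timing: 1 h preincubation plus 2 h reaction at 25 °C / Medium: Zinc-free HEPES/NaCl buffer with 0.01% Triton X-100 at pH 7.4 / Technique: 405 nm absorbance of p-nitroaniline, reads at 0 and 120 min / Repeats: one well per compound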
Neddylation inh = inhibitors of human cullin neddylation | P61081+Q13564 | TR-FRET cullin neddylation, biochemical | calls only at 25 µM | hit rate 0.58% among 360,000 | AID 651699; in the data active means inhibition above about 36%
procasp7 counter = counter-screen for procaspase-3 activators: activators of human procaspase-7 | P55210 | activation, % at 8.5 µM | hit rate 0.093% among 330,000 | recombinant procaspase-7, Ac-DEVD-pNA absorbance 405 nm; D23A/D198A/D206A triple mutant, cannot self-cleave; scale: DMSO 0, 5 µM enzyme 100;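 active means percent activation above the screen-wide mean plus 3 SD, cut at about 25% in these data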
Target sequence (P55210 whole entry D23A/D198A/D206A): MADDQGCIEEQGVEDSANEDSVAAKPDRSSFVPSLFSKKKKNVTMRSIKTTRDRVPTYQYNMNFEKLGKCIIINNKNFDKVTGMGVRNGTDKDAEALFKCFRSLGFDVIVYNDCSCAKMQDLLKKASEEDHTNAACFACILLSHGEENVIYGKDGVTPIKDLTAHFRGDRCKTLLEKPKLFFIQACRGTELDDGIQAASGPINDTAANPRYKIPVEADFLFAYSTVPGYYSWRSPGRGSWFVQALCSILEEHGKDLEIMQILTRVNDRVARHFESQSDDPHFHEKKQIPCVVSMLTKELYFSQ
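Assay system: Uncleavable procaspase-7 mutant enzyme / Input: 2 µM procaspase-7 mutant as dispensed / Dosing: single nominal 8.5 µM compound dose, 0.8% DMSO final / Timing: 1 h enzyme–compound preincubation and 2 h substrate reaction, both 25 °C / Detection: p-Nitroaniline absorbance at 405 nm, read at 0 and 120 min / Replication: singlicate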
proKLK7 act conf = confirmation of human kallikrein-7 zymogen activators | shares compounds with proKLK7 act | purified proKLK7, EDANS-DABCYL substrate fluorescence; scaled: vehicle 0, mature enzyme 100 | activation, % at 7 µM | hit rate 68% among 3,200 | AID 686949;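 active means activation, as change over the incubation, above the mean of all tested compounds plus 3 SD, cut at about 13% in these data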
EDANS-DABCYL int = optically interferes with EDANS-DABCYL signal, flagging KLK7 hits | shares compounds with proKLK7 act | hit rate 80% among 3,200 | EDANS-DABCYL substrate fluorescence interference, no enzyme, 4 h; solvent 0%, active enzyme control 100% | AID 686952 | activation, % at 7 µM;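 active means activation above the all-compound mean plus 3 SD, ignoring values outside control-based bounds, cut at about 4.8% in these data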;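 further: value is the 4 h activation minus the activation read at time zero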
Starred values were filed as active, the others as inactive; i = inactive; · = not tested or not shown. Only some compounds are listed: those with a hit (about 1.6% of all), similar ones and a draw of the others.

SMILES	proKLK7 act	proCasp3 act	Neddylation inh	procasp7 counter	proKLK7 act conf	EDANS-DABCYL int
Cc1ccc2nc3c(cc(C#N)c(=O)n3-c3nccs3)c(=O)n2c1	25*	-17	·	-37	61*	73*
CN(C)c1ccc(-c2nc3cc(N)ccc3o2)cc1	23*	·	·	·	10	24*
O=C(O)CNC(=O)CC1S/C(=N/N=C/c2ccccc2O)NC1=O (stereo not given)	21*	-3	i	-6	34*	41*
Cc1cc(=O)oc2c(C)c(OC(=O)c3ccco3)ccc12	85*	6	·	1	601*	620*
CN1CC(=O)NC1=NC(=O)c1ccc(Cl)c(S(=O)(=O)N2CCCCCC2)c1	0	-11	i	-8	·	·
CCN(CC)Cc1c(O)ccc2c(=O)c(-c3ccccc3Cl)coc12	40*	2	·	9	67*	62*
COc1ccc2c(CN3CCCCC3)cc(=O)oc2c1	23*	·	·	·	3	1
CN(C)Cc1ccccc1-c1cccc2nccn12	19*	·	·	·	2	3
Cc1cccc(-n2c3nc(=O)[nH]c(=O)c-3cc3cc([N+](=O)[O-])ccc32)c1	1	-4	i	-8	·	·
COc1ccc(C(CNC(=O)c2cccc(S(=O)(=O)N3CCCCC3)c2)N2CCCC2)cc1 (stereo not given)	0	7	i	14	·	·
CCC(C)Nc1nc(C)nc2c1nnn2Cc1ccccc1 (stereo not given)	0	·	·	·	·	·
Nc1ccc(-c2nc3cc(N)ccc3n2CCO)cc1	68*	4	·	3	66*	69*
C#CCNC(=O)C[C@H]1C(=O)N(Cc2ccc(OC)cc2)C2=CCCC[C@@]21C(=O)OCC	0	·	·	·	·	·
CC(C)(C)N(Cc1ccccc1)C(=O)COC(=O)Cn1cnc2ccccc2c1=O	15*	9	i	4	1	1
CN(C)Cc1c(O)ccc2c(-c3ccccc3)cc(=O)oc12	13*	1	i	-6	26*	25*
COc1ccc(/C=N/NC(=O)c2cc(-c3ccccc3)nc3ccccc23)c(OC)c1	275*	21	·	-3	171*	220*
CCOc1ccc(-c2cc(C)n3nc(C(N)=O)cc3n2)cc1	30*	3	·	6	49*	56*
Nc1ccc(-c2nc3ccc(N)cc3o2)cc1	56*	-3	i	-7	70*	73*
O=C(O)CCC(=O)c1ccc2ccc3cccc4ccc1c2c34	26*	-5	·	-2	62*	65*
CCCC[n+]1c2ccccc2cc2ccccc21	65*	-9	i	-9	70*	74*
O=C1CCCC2=C1C(c1cccc(Br)c1)n1nc(-c3ccco3)nc1N2 (stereo not given)	12	-12	i	-25	·	·
O=C1CSC(=S)N1N=Cc1ccc(Cl)s1	0	·	i	·	·	·
COc1ccc(CCC(=O)N(C)CC(=O)Nc2cc(C)ccc2C)cc1	0	10	i	4	·	·
CCCNc1nc2nc3ccccn3c(=O)c2cc1C(=O)NCCN1CCOCC1	26*	-16	·	-9	21*	20*
Cc1ccccc1N(C(=O)c1snc(C(N)=O)c1N)C(C(=O)NC1CCCC1)c1ccco1 (stereo not given)	4	·	·	·	·	·
SMILES	proKLK7 act	proCasp3 act	Neddylation inh	procasp7 counter	proKLK7 act conf	EDANS-DABCYL int
CC1(C)Cc2c(C#N)c(NC3CCCCC3)nc(-c3ccco3)c2CO1	·	-11	·	-20	·	·
O=C(O)CCCc1ccc2ccc3cccc4ccc1c2c34	1	-7	·	-3	·	·
CC(=O)c1cccc(NC(=O)CSc2n[nH]c(=O)n2C2CC2)c1	52*	5	i	-1	-1	1
C=CCN1[C@H](C#N)[C@@H](c2ccc(C#Cc3cccc(OC)c3)cc2)[C@H]1CO	0	·	·	·	·	·
COc1ccc(C(C)=O)cc1CSc1ccc(S(=O)(=O)N2CCCCC2)cn1	0	3	i	4	·	·
COc1ccc(S(=O)(=O)N2CCOCC2)cc1NC(=O)COc1ccc2c(C)cc(=O)oc2c1	-4	0	i	10	·	·
C[C@@H]1CN([C@H](C)CO)S(=O)(=O)c2ccc(Br)cc2O[C@H]1CN(C)C(=O)Cc1ccccn1	0	·	i	·	·	·
COCCNS(=O)(=O)c1ccc2c3c(cccc13)C(=O)N2C	28*	-5	·	-11	78*	88*
Cc1c2c(n3c(nc4ccccc43)c1C#N)N(CCCN(C)C)CC2	63*	-1	·	-4	2	7.4*
O=C(NCCN1CCOCC1)c1c(O)nc2ccccn2c1=O	0	2	i	-2	·	·
CCN1C(=O)[C@H]2[C@@H](c3ccc(-c4ccc(C(C)=O)cc4)c(OC)c3)N[C@@](Cc3ccccc3)(C(=O)OC)[C@H]2C1=O	0	3	i	1	·	·
COC(=O)c1c(N)n(-c2ccc(NC(C)=O)cc2)c2nc3ccccc3nc12	24*	4	·	0	76*	73*
COc1ccc(/C=C/C(=O)NC(=S)NNC(=O)c2cc(OC)c(OC)c(OC)c2)cc1OC	0	-15	i	-9	·	·
Fc1ccc(-c2nnc3ccc(N4CCc5ccccc5C4)nn23)cc1	-1	1	i	10	·	·
Cn1c(=O)c2c(C(=O)O)cc(-c3ccccc3)nc2n(Cc2ccccc2)c1=O	38*	-1	i	4	59*	65*
Cn1c(=O)c2cc(NC(=S)NCc3ccccc3F)ccc2n1C	34*	·	·	·	10	8.7*
COc1ccc(-c2n[nH]c(=S)n2-c2cc(OC)ccc2OC)cc1	0	3	i	-16	·	·
COc1ccc(Cn2cc(CN3[C@@H](Cc4ccccc4)COc4cc(Br)ccc4S3(=O)=O)nn2)cc1	0	·	·	·	·	·
Cc1cccc(S(=O)(=O)Nc2nc3ccccc3nc2NCC2CCCO2)c1 (stereo not given)	4	0	i	-2	·	·
COc1ccc(-n2c(O)c(/C=N/NS(=O)(=O)c3ccc(C)cc3)c3ccccc3c2=O)cc1OC	48*	-2	i	-4	0	0
C=CC[C@@H]1C=C[C@H](O/N=C/c2ccc(C(=O)N3[C@H](c4ccc(C)cc4)[C@@H](C)CC[C@H]3C(=O)OC)cc2)[C@@H](CO)O1	·	9	·	1	·	·
C[C@]12c3[nH]c4cc(-c5ccco5)ccc4c3CCN1C(=O)[C@@H](CC(=O)NCCC1=CCCCC1)C[C@@H]2C(=O)N1CCCCC1	-2	-3	·	1	·	·
